Data on 19 compounds can be found in ChEMBL document CHEMBL4052812, “Imidazo[1,2-α]pyridines possess adenosine A1 receptor affinity for the potential treatment of cognition in neurological disorders” (Bioorg Med Chem Lett, 2017).

Assay [1] addresses T1, Adenosine receptor A1 (Rattus norvegicus) (UniProt P25099).
T1 sequence (whole entry): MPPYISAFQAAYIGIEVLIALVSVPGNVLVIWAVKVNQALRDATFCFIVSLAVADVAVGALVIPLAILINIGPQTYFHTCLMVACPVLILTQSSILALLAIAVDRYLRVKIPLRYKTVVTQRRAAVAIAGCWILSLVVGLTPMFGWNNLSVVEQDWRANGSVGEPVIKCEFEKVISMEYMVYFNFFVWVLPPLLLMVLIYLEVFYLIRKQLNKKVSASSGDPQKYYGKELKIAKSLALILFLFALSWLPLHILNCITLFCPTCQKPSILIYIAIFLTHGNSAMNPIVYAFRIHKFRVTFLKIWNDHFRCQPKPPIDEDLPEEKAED
Briefly: (§1) Displacement of [3H]-DPCPX from A1 receptor in rat whole brain membrane. Format: cell membranes. Set-up: concentration or dose not given beside the values. The note with it: concentration not given here. The gist of the method: (§2)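 Competition binding against [3H]DPCPX (Kd 0.36 nM) on rat whole brain membranes. Nonspecific binding set with 100 µM CPA. Eight test concentrations from 0 to 100 µM. IC50 from a sigmoidal fit of specific binding against log concentration, converted to Ki. Run in triplicate, mean ± SEM. Where no full curve was obtained, percent displacement of radioligand at 100 µM is given.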

For assay [2], the target named is T2, Adenosine receptor A1 (Rattus norvegicus, UniProt P25099).
T2 sequence (P25099 whole entry): T1 sequence (whole entry)
The description is as §1. The assay is classed as cell membranes. An outline of the steps:
as §2

Assay [3] concerns the target Adenosine receptor A2a (Rattus norvegicus) (UniProt P30543). Briefly: (§3) Displacement of [3H]-NECA from A2A receptor in rat striatal membrane in presence of A1 receptor agonist N6-cyclopentyladenosine. Set-up: concentration or dose not given beside the values. The settings on record: Striatum, concentration not given here. Format: cell membranes. An outline of the steps: (§4)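 Competition binding against [3H]NECA (Kd 15.3 nM) on rat striatal membranes, with the A1 agonist CPA present to suppress A1 binding. Nonspecific binding set with 100 µM CPA. Eight concentrations from 0 to 100 µM. Ki from the IC50 of a sigmoidal fit, in triplicate, mean ± SEM. Otherwise percent displacement at 100 µM.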
For orientation: Displacement assays read how much labelled ligand stays bound in the presence of the test substance.

The target of assay [4] is Adenosine receptor A2a (Rattus norvegicus, UniProt P30543). The description is as §3. The assay is classed as cell membranes, Striatum. The gist of the method:
as §4

Assay [5] concerns the target T3, Adenosine receptor A1 (Homo sapiens) (UniProt P30542).
T3 sequence (whole entry): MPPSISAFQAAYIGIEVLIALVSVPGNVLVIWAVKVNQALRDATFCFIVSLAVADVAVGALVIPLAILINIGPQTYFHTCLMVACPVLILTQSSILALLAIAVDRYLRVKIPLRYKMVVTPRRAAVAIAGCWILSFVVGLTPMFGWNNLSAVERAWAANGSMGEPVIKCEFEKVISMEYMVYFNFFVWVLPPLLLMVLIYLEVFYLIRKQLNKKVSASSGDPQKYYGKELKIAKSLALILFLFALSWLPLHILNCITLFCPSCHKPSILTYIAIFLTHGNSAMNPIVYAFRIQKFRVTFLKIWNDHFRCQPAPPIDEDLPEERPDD
Briefly: Displacement of [3H]-DPCPX from recombinant human A1 receptor expressed in CHOK1 cells at 100 uM measured after 30 mins by liquid scintillation counting method relative to control. The assay is classed as cell-based.

Assay [6] can be described thus: Displacement of [3H]CGS21680 from A2A receptor in bovine striatal membrane. The assay is classed as cell membranes, Bos taurus, Striatum.
Assay [7] concerns the target T2, Adenosine receptor A1. As to the kind of experiment: Displacement of [3H]-DPCPX from A1 receptor in rat whole brain membrane assessed as effect on GTP shift in presence of 100 uM GTP. Format: cell membranes. An outline of the steps: (§5)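 GTP shift test on rat whole brain membranes. [3H]DPCPX binding is run without GTP and with 100 µM GTP added. Ki is taken from a sigmoidal competition curve in each condition, in triplicate. The shift is Ki with GTP divided by Ki without GTP.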

Assay [8] has as its target T1, Adenosine receptor A1 (Rattus norvegicus). Briefly: Ratio of Ki for adenosine receptor A1 in rat brain membrane in presence of GTP to Ki for adenosine receptor A1 in rat brain membrane in absence of GTP. The assay is classed as cell membranes. The gist of the method: as §5

Chain of Adenosine receptor A2a (P30543 whole entry): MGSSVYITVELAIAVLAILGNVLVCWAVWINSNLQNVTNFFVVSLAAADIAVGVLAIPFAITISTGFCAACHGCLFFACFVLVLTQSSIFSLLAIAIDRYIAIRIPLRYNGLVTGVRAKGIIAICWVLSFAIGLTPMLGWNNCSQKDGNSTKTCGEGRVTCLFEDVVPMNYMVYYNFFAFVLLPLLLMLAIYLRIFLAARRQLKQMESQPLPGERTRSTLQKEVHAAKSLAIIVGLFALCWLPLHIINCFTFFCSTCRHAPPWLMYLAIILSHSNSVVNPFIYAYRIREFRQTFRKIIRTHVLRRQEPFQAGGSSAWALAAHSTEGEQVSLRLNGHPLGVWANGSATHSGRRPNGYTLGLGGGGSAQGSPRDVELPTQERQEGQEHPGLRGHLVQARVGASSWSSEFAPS
Chain of Adenosine receptor A2a (Rattus norvegicus) (P30543 whole entry): as above

One may read the inhibition as the relative decrease from the control value, in per cent. Usually Ki stands for a dissociation constant, usually derived from enzyme kinetics or from competition with a known ligand. Turning to `c1ccn2ccnc2c1`, the inhibition amounted to 100% in assay [1] and 75% in assay [3]. The inhibitory constant (Ki) in assay [2] and in assay [4] was more than 100 µM throughout.
As to `Brc1ccc(-c2nc3ccccn3c2NC2CCCCC2)cc1`, the Ki in assay [2] was 3.9 µM; in assay [4] it was more than 100 µM. In addition, in assay [3], the inhibition worked out at 54%.
In the same order, the values of `Oc1ccc(-c2nc3ccccn3c2NC2CCCCC2)cc1` are 5.53 µM, more than 100 µM and 27%.
Consider `c1ccc(CNc2c(-c3ccccc3)nc3ccccn23)cc1`, for which the inhibition in assay [5] stood at 89%.
Consider `FC(F)(F)c1ccc(-c2nc3ccccn3c2NC2CCCCC2)cc1`, for which the values for the inhibition in assay [1] and in assay [3] were 76% and 74%, respectively. For the same compound, the Ki in assay [2] and in assay [4] was more than 100 µM in each case.
As for `Clc1ccc(-c2nc3ccccn3c2NC2CCCCC2)cc1`, the inhibition stood at 61% in assay [1] and 64% in assay [3]. Further, the inhibition constant Ki in assay [2] and in assay [4] was more than 100 µM throughout.
Take `COc1ccc(-c2cn3ccccc3n2)cc1`: the values for the inhibition in assay [1] and in assay [3] were 76% and 61%, respectively. Further, the Ki in assay [2] and in assay [4] was more than 100 µM throughout.
`O=C(Nc1nc(-c2ccccc2)nc2nc(-c3ccccc3)cn12)C1CCCC1` had a Ki in assay [6] of 2.5 µM.
For `Oc1ccc(-c2cn3ccccc3n2)cc1`, the values for the inhibition in assay [1] and in assay [3] were 47% and 85%, respectively. The Ki in assay [2] and in assay [4] was more than 100 µM each time.
On to `CC(=O)Nc1nc(-c2ccccc2)nc2nc(C)cn12`, for which the Ki in assay [6] is more than 10 µM.
For the compound `Nc1c(-c2ccccc2)nc2ccccn12`, the inhibition was 52% in assay [1] and 86% in assay [3]. Further, the Ki in assay [2] and in assay [4] was more than 100 µM throughout.
Consider `Brc1ccc(-c2cn3ccccc3n2)cc1`, for which the inhibition turned out to be 86% in assay [1] and 87% in assay [3]. The Ki in assay [2] and in assay [4] was more than 100 µM in each case.
For `CC(=O)CNc1nc(-c2ccccc2)nc2nc(C)cn12`, the Ki in assay [6] is more than 10 µM.
Consider `COc1ccc(-c2nc3ccccn3c2NC2CCCCC2)cc1`, for which the inhibitory constant (Ki) in assay [2] is 7.61 µM; in assay [4], more than 100 µM. Moreover, the inhibition in assay [3] came to 55%.
Consider `c1ccc(-c2nc3ccccn3c2NC2CCCCC2)cc1`, for which the inhibition in assay [1] turned out to be 57%; in assay [3], 77%. For the same compound, the Ki in assay [2] and in assay [4] was more than 100 µM in each case.
As to `O=[N+]([O-])c1ccc(-c2nc3ccccn3c2NC2CCCCC2)cc1`, the inhibition turned out to be 99% in assay [1] and 69% in assay [3]. Also, the Ki in assay [2] and in assay [4] was more than 100 µM throughout.
Turning to `Fc1ccc(-c2nc3ccccn3c2NC2CCCCC2)cc1`, the inhibition was found to be 63% in assay [1] and 90% in assay [3]. Further, the Ki in assay [2] and in assay [4] was more than 100 µM throughout.
Take `c1ccc(-c2cn3ccccc3n2)cc1`: the figures for the inhibition in assay [1] and in assay [3] were 49% and 52%, respectively. The Ki in assay [2] and in assay [4] was more than 100 µM throughout.
Take `Cc1ccc(-c2nc3ccccn3c2NC2CCCCC2)cc1`: the Ki is 2 µM in assay [7], 2.06 µM in assay [2] and more than 100 µM in assay [4]. In addition, the inhibition in assay [3] turned out to be 83%. For the same compound, the Ratio Ki in assay [8] turned out to be 0.97.
